Experimental data: ChEMBL document CHEMBL4270541, “Synthesis and antimicrobial evaluation of amino sugar-based naphthoquinones and isoquinoline-5,8-diones and their halogenated compounds” (Eur J Med Chem, 2018)
Values after ≈ are worked out from the molar mass of the structure shown.

Columns and labels:
Enterococcus faecalis = assay: Antimicrobial activity against Enterococcus faecalis INCQS 00234 ATCC 29212 assessed as zone of inhibition at 5 mg/ml after 18 to 24 hrs by disc diffusion method; assay type: functional; conditions: ATCC 29212 INCQS 00234, read-out: IZ
Staphylococcus aureus [1] = assay: Ratio of MBC99.9 to MIC for methicillin-resistant Staphylococcus aureus BMB9393; assay type: functional
In short: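 MBC (99.9% kill on agar subculture of clear MIC wells, 24 h, 37°C) divided by broth microdilution MIC (24 h, 37°C). Ratio ≤2 taken as bactericidal and ≥4 as bacteriostatic.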

Escherichia coli [2] = assay: Ratio of MBC99.9 to MIC for Escherichia coli INCQS 00033 ATCC 25922; assay type: functional, ATCC 25922 INCQS 00033
In short: (§1)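 MBC/MIC ratio from the 24 h, 37°C microdilution MIC and the agar-plating MBC (99.9% growth inhibition). A ratio ≤2 was classed as bactericidal and ≥4 as bacteriostatic.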

Staphylococcus simulans [3] = assay: Antimicrobial activity against Staphylococcus simulans INCQS 00254 ATCC 27851 after 24 hrs by microdilution assay; assay type: functional; conditions: INCQS 00254 ATCC 27851, 24 h
Escherichia coli [4] = assay: Antimicrobial activity against Escherichia coli INCQS 00033 ATCC 25922 after 24 hrs by microdilution assay; assay type: functional; conditions: ATCC 25922 INCQS 00033, 24 h
[5] = system: Staphylococcus epidermidis; assay: Bactericidal activity against Staphylococcus epidermidis INCQS 00016 ATCC 12228 incubated for 24 hrs followed by transfer of microbial suspension to agar plates and measured after 24 hrs post transfer by resazurin dye-based colorimetric analysis; assay type: functional; conditions: ATCC 12228 INCQS 00016, 24 h, read-out: MBC99.9
In short: (§2)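 For MBC, 10 µL from each clear MIC well was plated on agar and incubated 24 h at 37°C. MBC is the minimum concentration inhibiting 99.9% of growth. […] Triplicate.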

Staphylococcus simulans [6] = assay: Ratio of MBC99.9 to MIC for Staphylococcus simulans INCQS 00254 ATCC 27851; assay type: functional; in short: as §1
Staphylococcus aureus [7] = assay: Antimicrobial activity against methicillin-resistant Staphylococcus aureus BMB9393 assessed as zone of inhibition at 5 mg/ml after 18 to 24 hrs by disc diffusion method; assay type: functional; conditions: read-out: IZ
Escherichia coli [8] = assay: Bactericidal activity against Escherichia coli INCQS 00033 ATCC 25922 incubated for 24 hrs followed by transfer of microbial suspension to agar plates and measured after 24 hrs post transfer by resazurin dye-based colorimetric analysis; assay type: functional; conditions: ATCC 25922 INCQS 00033, 24 h, read-out: MBC99.9; in short: as §2
Staphylococcus aureus [9] = assay: Bactericidal activity against methicillin-resistant Staphylococcus aureus BMB9393 incubated for 24 hrs followed by transfer of microbial suspension to agar plates and measured after 24 hrs post transfer by resazurin dye-based colorimetric analysis; assay type: functional; conditions: BMB9393, 24 h, read-out: MBC99.9
In short: (§3)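 From MIC wells with no visible growth, 10 µL is transferred to agar plates and incubated 24 h at 37°C. MBC is the minimum concentration inhibiting 99.9% of growth. […] Triplicate.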

[10] = system: Staphylococcus epidermidis; assay: Antimicrobial activity against Staphylococcus epidermidis INCQS 00016 ATCC 12228 after 24 hrs by microdilution assay; assay type: functional; conditions: ATCC 12228 INCQS 00016, 24 h
Staphylococcus aureus [11] = assay: Antimicrobial activity against Staphylococcus aureus INCQS 00015 ATCC 25923 assessed as zone of inhibition at 5 mg/ml after 18 to 24 hrs by disc diffusion method; assay type: functional; conditions: read-out: IZ
Proteus mirabilis = assay: Antimicrobial activity against Proteus mirabilis INCQS 00095 ATCC 15290 assessed as zone of inhibition at 5 mg/ml after 18 to 24 hrs by disc diffusion method; assay type: functional; conditions: read-out: IZ
Pseudomonas aeruginosa [12] = assay: Antimicrobial activity against Pseudomonas aeruginosa INCQS 00099 ATCC 27853 after 24 hrs by microdilution assay; assay type: functional; conditions: INCQS 00099 ATCC 27853, 24 h
Staphylococcus aureus [13] = assay: Antimicrobial activity against Staphylococcus aureus INCQS 00015 ATCC 25923 after 24 hrs by microdilution assay; assay type: functional; conditions: INCQS 00015 ATCC 25923, 24 h
[14] = system: Staphylococcus epidermidis; assay: Antimicrobial activity against Staphylococcus epidermidis INCQS 00016 ATCC 12228 assessed as zone of inhibition at 5 mg/ml after 18 to 24 hrs by disc diffusion method; assay type: functional; conditions: ATCC 12228 INCQS 00016, read-out: IZ
Pseudomonas aeruginosa [15] = assay: Ratio of MBC99.9 to MIC for Pseudomonas aeruginosa INCQS 00099 ATCC 27853; assay type: functional; in short: as §1
Staphylococcus simulans [16] = assay: Antimicrobial activity against Staphylococcus simulans INCQS 00254 ATCC 27851 assessed as zone of inhibition at 5 mg/ml after 18 to 24 hrs by disc diffusion method; assay type: functional; conditions: read-out: IZ
Staphylococcus simulans [17] = assay: Bactericidal activity against Staphylococcus simulans INCQS 00254 ATCC 27851 incubated for 24 hrs followed by transfer of microbial suspension to agar plates and measured after 24 hrs post transfer by resazurin dye-based colorimetric analysis; assay type: functional; conditions: INCQS 00254 ATCC 27851, 24 h, read-out: MBC99.9; in short: as §2
Pseudomonas aeruginosa [18] = assay: Bactericidal activity against Pseudomonas aeruginosa INCQS 00099 ATCC 27853 incubated for 24 hrs followed by transfer of microbial suspension to agar plates and measured after 24 hrs post transfer by resazurin dye-based colorimetric analysis; assay type: functional; conditions: INCQS 00099 ATCC 27853, 24 h, read-out: MBC99.9; in short: as §2
Staphylococcus aureus [19] = assay: Ratio of MBC99.9 to MIC for Staphylococcus aureus INCQS 00015 ATCC 25923; assay type: functional; in short: as §1
Escherichia coli [20] = assay: Antimicrobial activity against Escherichia coli INCQS 00033 ATCC 25922 assessed as zone of inhibition at 5 mg/ml after 18 to 24 hrs by disc diffusion method; assay type: functional; conditions: ATCC 25922 INCQS 00033, read-out: IZ
Pseudomonas aeruginosa [21] = assay: Antimicrobial activity against Pseudomonas aeruginosa INCQS 00099 ATCC 27853 assessed as zone of inhibition at 5 mg/ml after 18 to 24 hrs by disc diffusion method; assay type: functional; conditions: read-out: IZ
Staphylococcus aureus [22] = assay: Antimicrobial activity against methicillin-resistant Staphylococcus aureus BMB9393 after 24 hrs by microdilution assay; assay type: functional; conditions: BMB9393, 24 h
Klebsiella pneumoniae = assay: Antimicrobial activity against Klebsiella pneumoniae INCQS 00083 ATCC 4352 assessed as zone of inhibition at 5 mg/ml after 18 to 24 hrs by disc diffusion method; assay type: functional; conditions: read-out: IZ
Staphylococcus aureus [23] = assay: Bactericidal activity against Staphylococcus aureus INCQS 00015 ATCC 25923 incubated for 24 hrs followed by transfer of microbial suspension to agar plates and measured after 24 hrs post transfer by resazurin dye-based colorimetric analysis; assay type: functional; conditions: INCQS 00015 ATCC 25923, 24 h, read-out: MBC99.9; in short: as §3
[24] = system: Staphylococcus epidermidis; assay: Ratio of MBC99.9 to MIC for Staphylococcus epidermidis INCQS 00016 ATCC 12228; assay type: functional, ATCC 12228 INCQS 00016; in short: as §1
[25] = Hemolytic activity against human erythrocytes assessed as hemolysis at 200 ug/ml after 3 hrs by spectrophotometric analysis relative to control; assay type: ADME, cell-based, Erythrocyte; conditions: read-out: Activity
In short: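 Erythrocytes collected in citrate tubes, washed three times with PBS pH 7.4 by centrifugation and resuspended in PBS. Incubated with compounds at 200 µg/mL for 3 h at 37°C. Released hemoglobin was read in the supernatant at 545 nm against 1% Triton X-100 (complete lysis) and 1% DMSO (negative control). Below 10% hemolysis was taken as hemocompatible. Three independent experiments.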

NC1=C(Br)C(=O)c2ccccc2C1=O
zone of inhibition at 5000 µg/mL (Enterococcus faecalis): 0 mm | Ratio (Staphylococcus aureus [1]): 1 | Ratio (Escherichia coli [2]): 1 | MIC (Staphylococcus simulans [3]): 128 µg/mL (≈ 508 µM) | MIC (Escherichia coli [4]): 64 µg/mL (≈ 254 µM) | MBC [5]: 128 µg/mL (≈ 508 µM) | Ratio (Staphylococcus simulans [6]): 1 | zone of inhibition at 5000 µg/mL (Staphylococcus aureus [7]): 16 mm | MBC (Escherichia coli [8]): 64 µg/mL (≈ 254 µM) | MBC (Staphylococcus aureus [9]): 64 µg/mL (≈ 254 µM) | MIC [10]: 128 µg/mL (≈ 508 µM) | zone of inhibition at 5000 µg/mL (Staphylococcus aureus [11]): 10 mm | zone of inhibition at 5000 µg/mL (Proteus mirabilis): 0 mm | MIC (Pseudomonas aeruginosa [12]): 32 µg/mL (≈ 127 µM) | MIC (Staphylococcus aureus [13]): 64 µg/mL (≈ 254 µM) | zone of inhibition at 5000 µg/mL [14]: 12 mm | Ratio (Pseudomonas aeruginosa [15]): 1 | zone of inhibition at 5000 µg/mL (Staphylococcus simulans [16]): 17 mm | MBC (Staphylococcus simulans [17]): 128 µg/mL (≈ 508 µM) | MBC (Pseudomonas aeruginosa [18]): 32 µg/mL (≈ 127 µM) | Ratio (Staphylococcus aureus [19]): 1 | zone of inhibition at 5000 µg/mL (Escherichia coli [20]): 8 mm | zone of inhibition at 5000 µg/mL (Pseudomonas aeruginosa [21]): 14 mm | MIC (Staphylococcus aureus [22]): 64 µg/mL (≈ 254 µM) | zone of inhibition at 5000 µg/mL (Klebsiella pneumoniae): 0 mm | MBC (Staphylococcus aureus [23]): 64 µg/mL (≈ 254 µM) | Ratio [24]: 1 | hemolysis at 3 h, 200 ug/ml [25]: 10.1 to 14.4%
